Measurements: ChEMBL document CHEMBL3244315, “Synthesis and antitumor properties of some isoindolylalkylphosphonium salts” (J Med Chem, 1978)

What was measured:
[1] = system: P388; assay: Antitumor activity against mouse P388 cells allografted in mouse at 6.25 mg/kg, ip; format: functional; settings: route intraperitoneal
How it was run: (§1)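 P-388 lymphocytic leukemia in mice, run by NCI Division of Cancer Treatment standard protocol. Drug given intraperitoneally once daily on days 1-9, dose in mg/kg, with H2O, H2O + Tween 80 or saline as vehicle. Read-out is T/C = treated/control mean or median survival time × 100, and ≥125% counts as significant. Active results were repeated in at least one more experiment.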

[2] = system: P388; assay: Antitumor activity against mouse P388 cells allografted in mouse at 100 mg/kg, ip; format: functional; settings: route intraperitoneal; how it was run: as §1
[3] = system: Mus musculus; assay: Toxicity in mouse P388 cells allografted mouse at 25 mg/kg, ip; format: organism-based; design: dose 25 mg/kg, route intraperitoneal; settings: in vivo
[4] = system: P388; assay: Antitumor activity against mouse P388 cells allografted in mouse at 25 mg/kg, ip; format: functional; settings: route intraperitoneal; how it was run: as §1
[5] = system: P388; assay: Antitumor activity against mouse P388 cells allografted in mouse at 12.5 mg/kg, ip; format: functional; settings: route intraperitoneal; how it was run: as §1
[6] = system: P388; assay: Antitumor activity against mouse P388 cells allografted in mouse at 3.13 mg/kg, ip; format: functional; settings: route intraperitoneal; how it was run: as §1
[7] = system: P388; assay: Antitumor activity against mouse P388 cells allografted in mouse at 18.8 mg/kg, ip; format: functional; settings: route intraperitoneal; how it was run: as §1
[8] = system: P388; assay: Antitumor activity against mouse P388 cells allografted in mouse at 6 mg/kg, ip; format: functional; settings: route intraperitoneal; how it was run: as §1
[9] = system: P388; assay: Antitumor activity against mouse P388 cells allografted in mouse at 9 mg/kg, ip; format: functional; settings: route intraperitoneal; how it was run: as §1
[10] = system: P388; assay: Antitumor activity against mouse P388 cells allografted in mouse at 50 mg/kg, ip; format: functional; settings: route intraperitoneal; how it was run: as §1

For O.O=C1c2ccccc2C(=O)N1CC[P+](c1ccccc1)(c1ccccc1)c1ccccc1.[Cl-], the T/C [1] was 133%.

CCCC[P+](CCCC)(CCCC)CCN1C(=O)c2ccccc2C1=O.O.[Br-] was tested, and the T/C [2] was 116%.

In the case of O.O=c1c2cc3c(=O)n(CC[P+](c4ccccc4)(c4ccccc4)c4ccccc4)c(=O)c3cc2c(=O)n1CC[P+](c1ccccc1)(c1ccccc1)c1ccccc1.[Br-].[Br-], the Activity [3] is reported as “Toxic” and the T/C [4] is reported as 18%.

With Br.O.[Br-].c1ccc([P+](CCN2Cc3ccccc3C2)(c2ccccc2)c2ccccc2)cc1 the T/C [1] was 118%.

N#CCC[P+](CCC#N)(CCC#N)CCN1C(=O)c2ccccc2C1=O.O.[Br-] was tested, and the T/C [4] was 117%.

Compound O=C1c2ccccc2C(=O)N1CCP(=O)(c1ccccc1)c1ccccc1 has a T/C [4] of 106%.

Work on Cc1ccc2c(c1)C(=O)N(CC[P+](c1ccccc1)(c1ccccc1)c1ccccc1)C2=O.[Br-] yielded a T/C [1] of 139%.

O.O=C1c2ccccc2C(=O)N1CCC[P+](c1ccccc1)(c1ccccc1)c1ccccc1.[Br-] showed a T/C [5] of 151%.

With Cc1cccc2c1C(=O)N(CC[P+](c1ccccc1)(c1ccccc1)c1ccccc1)C2=O.[Br-] the T/C ([6]; dose 3.13 mg/kg) was 140%.

O.O=C1c2ccccc2C(=O)N1C[P+](c1ccccc1)(c1ccccc1)c1ccccc1.[Br-] gave a T/C [7] of 136%.

With O=C1c2ccccc2C(=O)N1CC[P+](c1ccccc1)(c1ccccc1)c1ccccc1.[Br-] the T/C [5] was 160%.

In the case of O.O=C1C2CC=CCC2C(=O)N1CC[P+](c1ccccc1)(c1ccccc1)c1ccccc1.[Br-] (stereo unspecified), the T/C [4] is reported as 115%.

[Br-].c1ccc([P+](CCN2Cc3ccccc3C2)(c2ccccc2)c2ccccc2)cc1 gave a T/C [1] of 114% and a T/C ([6]; dose 6.25 mg/kg, in the assay text read “at 6.25 mg/kg” for “at 3.13 mg/kg”) of 114%.

Compound O=C1c2ccccc2C(=O)N1CC[P+](Cc1ccccc1)(Cc1ccccc1)Cc1ccccc1.[Br-] has a T/C [4] of 112%.

In the case of COCC[P+](c1ccccc1)(c1ccccc1)c1ccccc1.[Br-], the T/C [5] is reported as 123%.

O=C1C=CC(=O)N1CC[P+](c1ccccc1)(c1ccccc1)c1ccccc1.[Br-] was tested, and the T/C [4] was 120%.

For BrCC[P+](c1ccccc1)(c1ccccc1)c1ccccc1.[Br-], the T/C ([6]; dose 3.13 mg/kg) was 127%.

O=C1c2ccccc2C(=O)N1CC[P+](C1CCCCC1)(C1CCCCC1)C1CCCCC1.[Br-] was tested, and the T/C [4] was 118%.

With COc1ccc([P+](CCN2C(=O)c3ccccc3C2=O)(c2ccc(OC)cc2)c2ccc(OC)cc2)cc1.O.[Br-] the T/C [8] was 134%.

In the case of Cc1ccc([P+](CCN2C(=O)c3ccccc3C2=O)(c2ccc(C)cc2)c2ccc(C)cc2)cc1.O.[Br-], the T/C [1] is reported as 134%.

O.O=C1c2ccccc2C(=O)N1CC[P+](c1ccc(Cl)cc1)(c1ccc(Cl)cc1)c1ccc(Cl)cc1.[Br-] showed a T/C [1] of 110%.

O=C1c2ccccc2C(=O)N1CCCC[P+](c1ccccc1)(c1ccccc1)c1ccccc1.[Br-] was tested, and the T/C [9] was 121%.

With O.O=C1c2ccc([N+](=O)[O-])cc2C(=O)N1CC[P+](c1ccccc1)(c1ccccc1)c1ccccc1.[Br-] the T/C [4] was 107%.

For O.O=C1c2cccc([N+](=O)[O-])c2C(=O)N1CC[P+](c1ccccc1)(c1ccccc1)c1ccccc1.[Br-], the T/C [10] was 109%.
